The source made the active and inactive calls.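 Rule for the calls, unless noted: active = viability loss from added drug above about 55%, and viability with drug at most 40%, in both replicates (limit read from the data, passing the limit was not always enough); inconclusive = both conditions met in only one replicate; inactive = neither replicate meets both conditions.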
Assays:
[1] = reduced viability of SK-BR-3 breast cancer cells – cell-based, 24 h, human, pilot screen (AID 572;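 active = viability at or below 10% of carrier control in both of two separate runs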;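 note: compound exposure lasted between 18 and 24 h rather than exactly 24 h; 100% = carrier-treated control wells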); conditions: SK-BR-3 viability, CellTiter-Glo luminescence, at 10 µM, stronger effect = lower value
[2] = HUVEC growth inhibition – cell-based, human, primary screen (AID 575;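 active = viability at or below 30% in both replicate assays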;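 note: 100% = median of untreated cell wells with 0.1% DMSO on each plate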); conditions: HUVEC proliferation, CellTiter-Glo luminescence, 72 h; at 10 µM; stronger effect = lower value
Outline: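 Assay system: primary human umbilical vein endothelial cells / Buffer or medium: endothelial basal medium with 2% FBS plus growth supplements / Compound dosing: one dose, 10 µM final, 0.1% DMSO / Timing: 72 h treatment at 37 °C / Signal: CTG luminescence / Benchmarks: 32 DMSO-only cell-control wells (high), 32 MePR drug-control wells (low) per plate / Plate: collagen-coated 384-well format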

[3] = H69AR cell proliferation blockers – human, duplicate replicates, primary screen (AID 580;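 active = viability at or under a set limit in both replicates, limit being median viability minus 3 SD, cut at about 48% in these data, passing the limit was not always enough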;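 note: 100% = mean luminescence of untreated wells and 0% = no signal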); conditions: H69AR lung tumor cells viability, ATP luminescence, 72 h; at 10 µM; stronger effect = lower value
[4] = MRP1 drug-resistance reversers in H69AR cells – cell-based, doxorubicin co-treatment, pilot screen (AID 601); conditions: CellTiter-Glo, 72 h, at 10 µM; for differential viability (reversal): stronger effect = higher value
[5] = yeast transport mutant growth inhibition pilot in 384-well plates, post-Golgi transport modulator project (AID 636; in the data active = inhibition above about 31%); conditions: absorbance 615 nm, about 18 h, stronger effect = higher value
[6] = growth suppression of yeast trafficking mutant, preliminary HTS, modulators of trafficking downstream of Golgi apparatus project, 1536-format plate, OD 615 nm (AID 637; in the data active = inhibition above about 30%); conditions: yeast transport mutant growth, absorbance 615 nm, 18 h; stronger effect = higher value
[7] = H69AR cells + 2 uM doxorubicin, measured here: viability with 2 uM doxorubicin, stronger effect = lower value
[8] = H69AR cells, compound alone cytotoxicity

SMILES	viability [1]	viability [2]	viability [3]	differential viability (reversal) ([4]; H69AR cells + 2 uM doxorubicin)	viability [4, 7] [%]	viability [4, 8] [%]	inhibition [5]	inhibition [6]
CCN(CC)CCOC(=O)C(c1ccccc1)c1ccccc1	81% (inactive)	81.1% (inactive)	101% (inactive)	7.5% (inactive)	93.2	101	-4.81% (inactive)	1.67% (inactive)
COC(=O)c1cccc(S(=O)(=O)N2CCC(C)CC2)c1	100% (inactive)	105% (inactive)	93.8% (inactive)	-4.31% (inactive)	98.1	93.8	0.52% (inactive)	-3.44% (inactive)
O=C(CN1C(=O)CC(c2ccco2)Sc2ccccc21)Nc1ccc2c(c1)OCCO2 (configuration not stated)	130% (inactive)	99% (inactive)	76.9% (inactive)	1.83% (inactive)	75.1	76.9	-2.76% (inactive)	-0.16% (inactive)
NC(=O)C1CCN(c2nc(-c3ccccc3)nc3ccccc23)CC1	114% (inactive)	77.2% (inactive)	66.3% (inactive)	-2.88% (inactive)	69.2	66.3	-3.15% (inactive)	-4.03% (inactive)
O=C(O)COc1cccc(NC(=O)C2CCCO2)c1 (configuration not stated)	81% (inactive)	102% (inactive)	93.3% (inactive)	-10.7% (inactive)	104	93.3	0.14% (inactive)	10.9% (inactive)
Cc1cc(C(C)(C)C)c(O)c(C)c1CC1=NCCN1	95% (inactive)	93.4% (inactive)	92.5% (inactive)	2.26% (inactive)	90.3	92.5	-9.04% (inactive)	-3.23% (inactive)
COc1nc(C)ccc1-c1noc(-c2ccncc2)n1	101% (inactive)	86.5% (inactive)	95.1% (inactive)	11.4% (inactive)	83.6	95.1	-8.22% (inactive)	1.45% (inactive)
CC(C(=O)NC(=O)NC1CCCCC1)N1CCN(c2ccccn2)CC1 (configuration not stated)	96% (inactive)	95.6% (inactive)	104% (inactive)	14.7% (inactive)	88.9	104	-2.4% (inactive)	-3.27% (inactive)
COc1ccc(CCNc2oc(COc3ccc(F)cc3)nc2C#N)cc1	164% (inactive)	76.2% (inactive)	93.7% (inactive)	2.54% (inactive)	91.1	93.7	-4.73% (inactive)	1.27% (inactive)
COc1cccc2sc(NC(=O)c3ccc(S(=O)(=O)N4CCOCC4)cc3)nc12	113% (inactive)	85.5% (inactive)	86.7% (inactive)	16.8% (inactive)	69.8	86.7	-7.16% (inactive)	-8.18% (inactive)
O=C1CC(c2ccccc2)Cc2nc(N3CCc4ccccc43)ncc21 (configuration not stated)	79% (inactive)	108% (inactive)	76.5% (inactive)	12% (inactive)	64.6	76.5	-6.89% (inactive)	1.82% (inactive)
Cc1cccc(NC(=O)C2CCCN2C(=O)OCC(C)C)c1C (configuration not stated)	96% (inactive)	108% (inactive)	92% (inactive)	8.52% (inactive)	83.5	92	-4.86% (inactive)	-3.82% (inactive)
COC(=O)Cc1c(C)nc2nc[nH]n2c1=O	88% (inactive)	93% (inactive)	105% (inactive)	9.79% (inactive)	95.3	105	-4.73% (inactive)	-2.91% (inactive)
CCOC(=O)n1c(=O)oc2cc(S(=O)(=O)N3CCCCC3)ccc21	97% (inactive)	112% (inactive)	90.2% (inactive)	-0.62% (inactive)	90.8	90.2	-4.27% (inactive)	-2.91% (inactive)
Cc1ccc(NC2=NCC(=O)N2c2ccc3c(c2)OCCO3)c(C)c1	84% (inactive)	95.7% (inactive)	99.4% (inactive)	0.67% (inactive)	98.7	99.4	-6.16% (inactive)	-2.9% (inactive)
c1cc2c(cc1Nc1nc(-c3ccc4c(c3)OCO4)cs1)OCCO2	97% (inactive)	72.6% (inactive)	90.5% (inactive)	-8.93% (inactive)	99.4	90.5	-4.19% (inactive)	-10% (inactive)
COc1cccc(N2CCN(Cc3nc(N)nc(Nc4ccccc4)n3)CC2)c1	119% (inactive)	89.1% (inactive)	75.5% (inactive)	-14.5% (inactive)	90	75.5	-3.77% (inactive)	0.16% (inactive)
Cc1cc(=O)n2nc(N3CCCC(C(=O)N4CCN(C)CC4)C3)sc2n1 (configuration not stated)	110% (inactive)	101% (inactive)	95.7% (inactive)	7.05% (inactive)	88.7	95.7	-5.81% (inactive)	-5.09% (inactive)
CCNC(=O)CC1C(=O)N(c2ccccc2)C(=O)N1CCC(C)C (configuration not stated)	117% (inactive)	95.9% (inactive)	93.5% (inactive)	13.9% (inactive)	79.6	93.5	-0.78% (inactive)	-0.82% (inactive)
COc1ccc(Nc2nc(-c3sc(N)nc3C)cs2)cc1	93% (inactive)	92.9% (inactive)	80.2% (inactive)	-5.13% (inactive)	85.3	80.2	-8.24% (inactive)	0.73% (inactive)
O=C(NCCCN1CCN(Cc2ccccc2)CC1)C1CCN(c2nnc(-n3cccc3)s2)CC1	118% (inactive)	97.1% (inactive)	88.7% (inactive)	4.26% (inactive)	84.4	88.7	-4.93% (inactive)	-1.82% (inactive)
c1ccc(Cc2nn3c(Cn4cnc5ccccc54)nnc3s2)cc1	128% (inactive)	78.9% (inactive)	85.8% (inactive)	3.46% (inactive)	82.3	85.8	-5.34% (inactive)	-0.65% (inactive)
CCN(CC)S(=O)(=O)c1ccc(NC(=O)c2cccc3c2C(=O)N(CCOC)C3)cc1	119% (inactive)	109% (inactive)	94.4% (inactive)	9.21% (inactive)	85.2	94.4	-9.73% (inactive)	-5.45% (inactive)
CCOC(=O)C1=C(C)NC(C)=C(C(=O)OC)C1c1cccc([N+](=O)[O-])c1 (configuration not stated)	68% (inactive)	58% (inactive)	83% (inactive)	-14.7% (inactive)	97.7	83	5.58% (inactive)	-1.17% (inactive)
O=S(=O)(Nn1cnnc1)c1ccccc1Cl	84% (inactive)	109% (inactive)	89.3% (inactive)	-3.4% (inactive)	92.7	89.3	4% (inactive)	7.09% (inactive)

SMILES	viability [1]	viability [2]	viability [3]	differential viability (reversal) ([4]; H69AR cells + 2 uM doxorubicin)	viability [4, 7] [%]	viability [4, 8] [%]	inhibition [5]	inhibition [6]
CC(=O)N1CCc2cc(S(=O)(=O)NCCC(=O)Nc3cc(C)cc(C)c3)ccc21	95% (inactive)	104% (inactive)	95.6% (inactive)	0.35% (inactive)	95.3	95.6	-4.93% (inactive)	-4% (inactive)
Cc1nc2cc(C(=O)O)ccc2n1-c1ccc(F)cc1F	120% (inactive)	94.3% (inactive)	101% (inactive)	7.17% (inactive)	93.7	101	-4.42% (inactive)	2.62% (inactive)
N#CC1=C(N)C(C#N)(C#N)[C@H](c2ccsc2)[C@H]2COCC=C12	126% (inactive)	96% (inactive)	97.4% (inactive)	2.33% (inactive)	95.1	97.4	-6.03% (inactive)	2.58% (inactive)
COCCNC(=O)c1snc2ccc(Cl)cc12	89% (inactive)	83.4% (inactive)	102% (inactive)	10.2% (inactive)	91.5	102	4.42% (inactive)	4.43% (inactive)
O=C(NCc1ccco1)c1ccccc1Nc1ccc(F)cc1	80% (inactive)	97.1% (inactive)	79.2% (inactive)	5.57% (inactive)	73.6	79.2	-7.03% (inactive)	-7.09% (inactive)
CCOc1cc2[nH]c(=O)n(CCC(=O)NCCc3ccc(OC)c(OC)c3)c(=O)c2cc1OCC	103% (inactive)	75.4% (inactive)	96.8% (inactive)	17.1% (inactive)	79.7	96.8	-3.38% (inactive)	-0.98% (inactive)
COc1cc(C(=O)Nc2cc(C)ccn2)cc(OC)c1OC	90% (inactive)	89.5% (inactive)	97.5% (inactive)	17.6% (inactive)	79.9	97.5	0.55% (inactive)	-6.13% (inactive)
Cc1ccccc1-n1nc(C)c2cc(C(=O)NCc3cccnc3)sc21	126% (inactive)	74.1% (inactive)	70.3% (inactive)	10.8% (inactive)	59.4	70.3	-1.95% (inactive)	9.51% (inactive)
Cc1cccc(N2CCN(C(=O)C3CCCN(S(=O)(=O)c4cnc[nH]4)C3)CC2C)c1 (configuration not stated)	90% (inactive)	90.2% (inactive)	95.6% (inactive)	6.94% (inactive)	88.7	95.6	-0.26% (inactive)	-0.98% (inactive)
COc1ccc(CN(C2CCCC2)S(=O)(=O)c2ccc(-n3cnnn3)cc2)cc1OC	71% (inactive)	80.5% (inactive)	81.6% (inactive)	-14% (inactive)	95.6	81.6	-7.12% (inactive)	0.81% (inactive)
N/C(=N/O)c1nc(N2CCCCC2)nc(N2CCCCC2)n1	115% (inactive)	80.5% (inactive)	94.9% (inactive)	-0.21% (inactive)	95.1	94.9	-0.65% (inactive)	-0.98% (inactive)
CCC1Oc2ccc(C)cc2N(CC(=O)NCCCN2CCCCC2CC)C1=O (configuration not stated)	99% (inactive)	83.7% (inactive)	87.5% (inactive)	-6.5% (inactive)	93.9	87.5	-0.78% (inactive)	-0.66% (inactive)
Cc1ccn2cc(CCNC(=O)CC(C)(C)C)nc2c1	89% (inactive)	113% (inactive)	97.9% (inactive)	9.27% (inactive)	88.6	97.9	-4.19% (inactive)	-2.36% (inactive)
COc1ccccc1C(=O)NCC(=O)Nc1ccccc1	104% (inactive)	98.2% (inactive)	98.5% (inactive)	-1.45% (inactive)	100	98.5	-8.08% (inactive)	2.91% (inactive)
N#Cc1c(N)oc(-c2cccs2)c1-c1cccs1	107% (inactive)	107% (inactive)	95% (inactive)	1.77% (inactive)	93.2	95	-6.93% (inactive)	-3.82% (inactive)
COc1ccc(OC)c(S(=O)(=O)Nc2ccccc2SC)c1	72% (inactive)	83.7% (inactive)	100% (inactive)	18.9% (inactive)	81	100	-5.34% (inactive)	-1.45% (inactive)
N#CCC(=O)Nc1ncn(Cc2ccccc2Cl)n1	95% (inactive)	105% (inactive)	95.2% (inactive)	-10.4% (inactive)	106	95.2	-4.52% (inactive)	3.82% (inactive)
CCn1c(SCC(=O)Nc2ccc3c(c2)OCO3)nnc1-c1ccccc1O	96% (inactive)	92% (inactive)	101% (inactive)	13.5% (inactive)	87.2	101	-1.69% (inactive)	-0.33% (inactive)
COc1cc(S(=O)(=O)NC2CCCCC2C)ccc1Cl (configuration not stated)	83% (inactive)	98.3% (inactive)	92.4% (inactive)	-3.38% (inactive)	95.8	92.4	-7.81% (inactive)	1.45% (inactive)
CN(C)c1nc(OCCOC(=O)Nc2ccc(Cl)cc2Cl)nc(N(C)C)n1	70% (inactive)	103% (inactive)	96.3% (inactive)	16.4% (inactive)	79.9	96.3	-5.21% (inactive)	2.91% (inactive)
CN(CC(=O)Nc1ccc(F)c(Cl)c1)S(=O)(=O)c1cccc2nsnc12	99% (inactive)	74.3% (inactive)	90.1% (inactive)	8.32% (inactive)	81.8	90.1	-2.3% (inactive)	-1.09% (inactive)
Cc1cc(-c2ccccc2)nc(SCc2ccc(C(=O)O)o2)n1	121% (inactive)	103% (inactive)	97.5% (inactive)	5.94% (inactive)	91.6	97.5	-5.6% (inactive)	0.73% (inactive)
COc1cc(NC(=O)c2cccs2)cc(OC)c1	72% (inactive)	95.4% (inactive)	97.7% (inactive)	13.6% (inactive)	84	97.7	-2.97% (inactive)	-8.18% (inactive)
COC(=O)c1[nH]c2ccc(C)cc2c1NC(=O)CN1CCN(C(=O)c2ccccc2)CC1	130% (inactive)	94% (inactive)	78.4% (inactive)	33.4% (inactive)	44.9	78.4	-4.67% (inactive)	-0.36% (inactive)

Reference: PubChem BioAssay
